Assay outcomes from PubChem.
TCR-CD3 inh – inhibitors of human TCR-CD3 interaction, primary screen, biochemical, fluorescence, TAMRA-labeled TCR probe; T-cell receptor (TCR); inhibition, % at 9.4 µM; 0.37% of 360,000 active; in the data active means inhibition above about 19%;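 further: recombinant mutant TCR 2C K166C tagged with TAMRA read by polarization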
ABHD4 inh – ABHD4 inhibitors, primary screen, biochemical, fluorescence polarization, mouse; purified mABHD4, FP-Rh probe fluorescence polarization; inhibition, % at 8.92 µM; 0.54% of 370,000 active; AID 720543, 2013;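 active means inhibition exceeding the mean over every tested compound plus 3 SD, cut at about 30% in these data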
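system = mouse ABHD4 enzyme, wild type | medium = HEPES pH 7.0, NaCl, Pluronic buffer | also added = FP-Rh probe | incubation = Enzyme–compound pre-incubation 45 min, then probe 60 min, both 25 °C | technique = fluorescence polarization, excitation 525 nm, emission 598 nm, BODIPY TMR filters | controls = S159A mutant high control, sample median low control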
SIAE primary – human SIAE inhibitors, primary screen, biochemical, fluorescence polarization, FP-Rh probe, 1536-well HTS. Sialate O-acetylesterase (Homo sapiens), Q9HAT2. SIAE FP-Rh probe binding. inhibition, % at 9.66 µM. 0.69% of 370,000 active. AID 1053197, 2014;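 active means inhibition above a cutoff: mean of compounds within the control limits plus 3 SD of those, cut at about 17% in these data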
PRMT1 FP inh – PRMT1 methyltransferase inhibitors, primary screen, biochemical, fluorescence polarization; 1.3% of 370,000 active; Protein arginine N-methyltransferase 1 (Homo sapiens), Q99873; inhibition, % at 2.79 µM; recombinant PRMT1, activity-based probe fluorescence polarization;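 active means inhibition above about 21% made by adding two undisclosed values, limit read from the data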
HTRA1 inhibitor – HTRA1 serine protease inhibitors, primary screen, biochemical, fluorescence polarization, HTS; Q92743; recombinant HTRA1, FP-rhodamine activity-based probe; inhibition, % at 5.96 µM; 0.5% of 340,000 active; AID 504803, 2011; in the data active means inhibition above about 36%
Target sequence (Q92743 whole entry, looked up): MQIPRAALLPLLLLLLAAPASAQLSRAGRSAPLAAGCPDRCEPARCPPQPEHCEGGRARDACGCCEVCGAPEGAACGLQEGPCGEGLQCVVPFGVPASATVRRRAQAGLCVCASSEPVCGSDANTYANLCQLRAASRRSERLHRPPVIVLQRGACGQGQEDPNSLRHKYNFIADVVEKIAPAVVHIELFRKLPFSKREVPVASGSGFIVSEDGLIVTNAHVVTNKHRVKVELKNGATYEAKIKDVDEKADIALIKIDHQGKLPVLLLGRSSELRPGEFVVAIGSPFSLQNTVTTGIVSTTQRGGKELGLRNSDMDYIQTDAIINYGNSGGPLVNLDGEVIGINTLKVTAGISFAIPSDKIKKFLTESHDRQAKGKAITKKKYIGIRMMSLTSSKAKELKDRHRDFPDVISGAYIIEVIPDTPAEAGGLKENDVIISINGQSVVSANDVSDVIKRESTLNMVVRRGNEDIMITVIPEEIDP
rCAG binder-1 – binders of r(CAG) RNA repeats, primary screen, biochemical, fluorescence. r(CAG) RNA repeat, TO-PRO-1 dye displacement fluorescence. inhibition, % at 3 µM. 1.3% of 370,000 active;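 active means inhibition above the plate cutoff, the mean of all test compounds on that plate plus 3 SD, cut at about 35% in these data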;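 further: higher means more dye released from RNA so lower well fluorescence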
rCAG bind conf – small molecules binding CAG repeat RNA – biochemical, fluorescence, confirmation; shares compounds with rCAG binder-1; 70% of 4,300 active; r(CAG) RNA repeat, TO-PRO-1 dye displacement fluorescence; inhibition, % at 3 µM;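 active means inhibition above a per-plate cutoff, the mean inhibition of sample wells plus 3 SD, cut at about 35% in these data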;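 further: loss of TO-PRO-1 fluorescence as compound displaces dye from 1x1 AA loop RNA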
dCAG dye counter – displacement of TO-PRO-1 from CAG DNA duplex, counter-screen for rCAG RNA repeat binder project, biochemical, fluorescence, TO-PRO-1 dye, d(CAG) DNA oligo. shares compounds with rCAG binder-1. inhibition, % at 3 µM. AID 652068, 2013. d(CAG) DNA oligo TO-PRO-1 dye displacement. 94% of 4,300 active;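 active means inhibition above its plate's cutoff, the mean test-well inhibition plus 3 SD, cut at about 4.8% in these data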;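 further: hits displace the dye from DNA and so lower well fluorescence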
DNA CAG DR – inhibitors of DNA CAG/GTC TO-PRO-1 complex, dose response, counter-screen for rCAG RNA repeat binder project, biochemical, fluorescence, TO-PRO-1 dye; shares compounds with rCAG binder-1; DNA CAG/GTC duplex TO-PRO-1 dye displacement fluorescence; IC50, µM; 20% of 250 active; AID 686960, 2013; in the data active means IC50 below about 10 µM
dCAG DNA bind – TO-PRO-1 dye complex inhibitors on d(CAG) DNA, dose response, counter-screen, biochemical, fluorescence, late stage. d(CAG) DNA duplex TO-PRO-1 dye displacement. AID 720649, 2013. 80% of 30 active. shares compounds with rCAG binder-1. IC50, µM
rCAG binder-2 – molecules binding r(CAG) RNA repeats, late stage dose response, late-stage follow-up, biochemical, fluorescence, dose response, powder samples; shares compounds with rCAG binder-1; AID 720651, 2013; 100% of 30 active; r(CAG) RNA TO-PRO-1 dye displacement; IC50, µM
A number is an active result; - = inactive; . = no result shown. Hits are enriched below; roughly 3.5% of the tested compounds scored in any of these assays. Unless noted, how the calls were made is not given here.

SMILES	TCR-CD3 inh	ABHD4 inh	SIAE primary	PRMT1 FP inh	HTRA1 inhibitor	rCAG binder-1	rCAG bind conf	dCAG dye counter	others
Cc1cc(-n2c(=S)sc3c(=O)n(-c4ccc(F)cc4)c(SCC(=O)O)nc32)ccc1Cl	-	-	-	-	-	48	38	12
O=C(Cn1cc(COc2ccc3ccccc3c2)nn1)NS(=O)(=O)c1cccc(OC(F)F)c1	-	-	-	-	.	55	71	23	DNA CAG DR=9.3
COc1ccc(NC(=O)CSc2nc(O)cc(=O)n2-c2ccc(OC)cc2)cc1	-	-	-	-	-	40	-	4.5
COc1cc(CCc2ccccc2)c(C(=O)O)c(O)c1CC=C(C)C	-	-	-	-	-	79	77	41
COc1ccccc1NC1=C(Cl)C(=O)N(c2ccccc2)C1=O	-	-	-	-	-	-	.	.
CCCC/C=C1/[C@@H](c2ccc(Cl)cc2)N(Cc2ccc3c(c2)OCO3)C2=N[C@@H](c3ccccc3)CC(=O)N21	.	-	-	-	.	-	.	.
Cc1ccc2c(c1)N(CCCC(=O)NCc1cccs1)C(=O)CO2	.	-	-	-	.	-	.	.
CSCC[C@@H](Nc1nc(-c2ccccc2)nc2c1oc1ccccc12)C(=O)O	-	-	-	-	-	69	71	25
NS(=O)(=O)c1cccc(Nc2nc3ccccc3nc2NS(=O)(=O)c2ccc(Cl)cc2)c1	-	-	-	-	-	90	89	68
CS(=O)(=O)N[C@@H]1C[C@@H]2O[C@H](CO)CC[C@@H]2O[C@@H]1CCc1ccc(-c2ccccc2F)cc1	.	-	-	-	.	-	.	.
O=C1NC(c2ccc(-c3ccccc3[N+](=O)[O-])o2)C(C(=O)c2ccccc2)C(O)(C(F)(F)F)N1 (stereo not drawn)	-	-	-	-	-	53	-	-
Fc1cc(F)c(CSc2nnc(-c3cccnc3)n2Cc2ccccc2)cc1F	.	-	-	-	.	-	.	.
Cc1cccc(NS(=O)(=O)c2ccc3[nH]c(=O)cc(C(=O)OC(C)C(=O)Nc4ccc([N+](=O)[O-])cc4)c3c2)c1 (stereo not drawn)	-	-	-	-	-	46.0	36.3	16.9
CCC(=O)N1CCc2cc(Br)c(S(=O)(=O)N3CCCC(C(=O)NC(C)(C)C)C3)cc21 (stereo not drawn)	.	-	-	-	.	-	.	.
CCOC(=O)C1C(=O)CC(=O)C(C(=O)OCC)C1c1ccc(O)cc1 (stereo not drawn)	-	-	-	-	-	36	-	-
CCOC(=O)c1ccccc1NC(=O)c1ccc2c(SCC(=O)O)c3c(nc2c1)CCCC3	-	-	-	-	-	46	74	30	DNA CAG DR=7.1;dCAG DNA bind=5.5;rCAG binder-2=3
COc1ccc2c(c1)N=C(c1[nH]c3ccccc3c1CCN1C(=O)c3ccccc3C1=O)[C@]2(O)CCN1C(=O)c2ccccc2C1=O	.	-	-	-	.	.	.	.
Cc1ccc(S(=O)(=O)Nc2nc(-c3ccccc3)cs2)cc1	-	-	-	-	-	40	-	6.1
O=C(C1CCC1)N1CCc2cc(S(=O)(=O)N3CCCC3)ccc21	.	-	-	-	.	-	.	.
CCc1ccc(N=C2NC(=O)/C(=C/c3ccc(OCC(=O)O)c(OC)c3)S2)cc1	-	-	-	-	-	42	39	12
O=C(Nc1cccc(Cl)c1)Nc1sccc1-c1nc2ccccc2s1	-	-	-	-	.	35	-	18
NC(=O)c1ccc(SCC(=O)OCC(=O)NCC2CCCCC2)c([N+](=O)[O-])c1	-	-	-	-	-	-	.	.
COc1ccc(C(=O)NNC(=S)NC(=O)c2ccc(OC)cc2)cc1	-	-	-	-	-	-	.	.
COC(=O)Cn1c(=O)c2c(n(Cc3ccccc3)c1=O)N/C(=C/c1ccc(Br)cc1)C2=O	-	-	-	-	-	62	75	40
COc1ccc(C2CC(=O)C(c3cccc(C)c3)=CN2Cc2ccccc2)cc1 (stereo not drawn)	-	-	-	-	.	-	.	.
SMILES	TCR-CD3 inh	ABHD4 inh	SIAE primary	PRMT1 FP inh	HTRA1 inhibitor	rCAG binder-1	rCAG bind conf	dCAG dye counter	others
O=C(N/N=C/c1ccc(-c2ccc(Cl)c(C(=O)O)c2)o1)c1cc2c(ccc3ccccc32)o1	-	-	-	-	-	52	86	61
CC(C)(C)c1ccc(-c2c(C(=O)O)c(C(=O)O)c3n2CSC3)cc1	-	-	-	-	-	49	41	8.4
CCOc1ccc(NS(=O)(=O)c2ccc(NS(=O)(=O)c3ccc(SC)cc3)cc2)cc1	-	-	-	-	-	49	55	18
CCC(C(=O)Nc1ccc(C(=O)O)cc1NC(=O)C(CC)c1ccccc1)c1ccccc1 (stereo not drawn)	-	-	-	-	-	63	57	23
NC(c1csc(NC(=O)Nc2cccc(Cl)c2)n1)C1CCCCC1 (stereo not drawn)	-	-	-	-	.	47	-	5.9
Cc1ccc(C)c(NC(=O)Cn2nnc(-c3ccncc3)n2)c1	.	-	-	-	.	-	.	.
CCC1CCCCN1C(=O)n1ncc(C(O)(c2ccccc2)c2ccccc2)n1 (stereo not drawn)	.	-	-	-	.	.	.	.
